Where a SMILES comes first, the peptide text is derived from it.
Columns and labels:
Arf GAP2 [1] = target: T1, Arf GAP2 (Homo sapiens, UniProt Q8N6H7); test: Cargo peptide titration in coatomer-dependent GAP assay; format: biochemical; conditions: for effect of peptide on Arf GAP2 activity: LUVs PI4P 0.03 μm, 3 min 30 °C
Method in brief: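 Arf GAP2 [1–521]-His6 (E. coli, refolded from inclusion bodies) at 11.4 nM, with 124 nM rat-liver coatomer. Substrate was 0.6 μM [α32P]GTP•myrArf1 on PI4P LUVs extruded through 0.03 μm pores. p23, p24 or p25 cytoplasmic-tail peptides (p25 also palmitoyl- or WRM-extended) were titrated in. Reactions ran 3 min at 30 °C. Palmitoyl-peptide data were fit to one-site binding with offset; duplicate experiments.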

Arf GAP2 [2] = target: T1, Arf GAP2; test: Saturation kinetics following [α^32P]GTP hydrolysis; format: biochemical; conditions: 25 μM peptide, 124 nM coatomer, LUVs 0.03 μm
Method in brief: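 Saturation kinetics used [α32P]GTP•Arf1, titrated into reactions with 10 nM Arf GAP2 [1–521]-His6 and 124 nM coatomer, with or without 25 μM p25 peptide. LUVs contained PI4P and were extruded through 0.03 μm pores. Reactions stopped after 3 min at 30 °C. Data were fit to Michaelis-Menten and Hill equations, with kcat calculated from Vmax; three experiments.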

Arf GAP1 = test: Effect of p25 on Arf GAP1 with and without coatomer; format: biochemical; conditions: 25 μM p25, 28 nM Arf GAP1, 124 nM coatomer, 3 min 30°C
Arf GAP2 [3] = target: T1, Arf GAP2; test: Time dependence; format: biochemical
Arf GAP2 [4] = target: T1, Arf GAP2; test: Saturation kinetics, tryptophan fluorescence based assay; format: biochemical; conditions: 25 μM peptide, 124 nM coatomer, LUVs 0.03 μm
Method in brief: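 myrArf1•GTP was titrated into reactions with 114 nM Arf GAP2 [1–521]-His6, 124 nM coatomer and PI4P LUVs (0.03 μm pores), with or without 25 μM p25 peptide. GTP→GDP conversion was followed by tryptophan fluorescence. Readings were corrected for time-dependent fluorescence change of Arf GAP2 ± coatomer. Initial rates were fit to Michaelis-Menten and Hill equations; kcat came from Vmax.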

ASAP1 = test: Effect of coatomer and p25 on ASAP1 GAP activity; format: biochemical; conditions: 1 nM ASAP1, 3 min 30°C
Method in brief: (§1)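 GAP enzyme was Arf GAP2 [1–521]-His6 or His10-[325–724]ASAP1. Mixtures held 0.6 μM [α32P]GTP•Arf1 on PI4P LUVs extruded through 0.03 μm pores, with or without 124 nM coatomer and 25 μM p25 peptide. Fraction of GTP hydrolysed in 3 min at 30 °C was measured.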

Arf GAP2 [5] = target: T1, Arf GAP2; test: Coatomer titration in Arf GAP2 GAP assay; format: biochemical
Method in brief: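 Coatomer was titrated into reactions with 11.4 nM Arf GAP2 [1–521]-His6, 0.6 μM [α32P]GTP•myrArf1 and 25 μM p25 peptide. LUVs contained PI4P and were extruded through 1.0 or 0.03 μm pores. Reactions ran 3 min at 30 °C. Read-out was hydrolysis of Arf1-bound GTP.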

Arf GAP2 [6] = test: Effect of p25 on Arf GAP2 with and without coatomer; format: biochemical; conditions: 3 min 30°C
Method in brief: as §1

[7] = test system: [α^32P]GTP•Arf1 (myrArf1); test: GAP assay: Arf GAP titration, hydrolysis of [α^32P]GTP bound to myrArf1; format: biochemical, Human; conditions: for C50 (amount of Arf GAP needed for 50% of maximum observed hydrolysis) / Maximum GTP Hydrolysis: 0.6 μM [α^32P]GTP•Arf1, 3 min, 30 °C, mean ± SD, three experiments
Arf GAP2 [8] = target: T1, Arf GAP2; conditions: tryptophan fluorescence assay; ref [33]; cited from earlier work
Protein binding to LUVs = conditions: 1 μM Arf GAP2; 5 min, 30°C; Coomassie Blue; not shown
Method in brief: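 Sucrose-loaded LUVs (1 mM total lipid), extruded through 0.03 or 1 μm pores, were incubated with purified Arf GAP2 (1 μM) for 5 min at 30 °C. Vesicles were pelleted at 100,000 × g for 15 min at 4 °C. Bound protein was resolved by SDS-PAGE and stained with Coomassie Blue.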

coatomer = conditions: ref [18]; cited from earlier work
Arf GAP2 [9] = target: T1, Arf GAP2; format: biochemical; conditions: for effect of phosphoinositide on Arf GAP2 activity: without coatomer
[10] = 11.4 nM Arf GAP2, 124 nM coatomer
[11] = LUVs 2.5% PI4P, 0.03 μm pores, 124 nM coatomer and 25 μM p25 where indicated
[12] = LUVs 2.5% PI4P, 1.0 μm pores, 124 nM coatomer and 25 μM p25 where indicated
[13] = LUVs 2.5% PIP2, 0.03 μm pores, 124 nM coatomer where indicated
[14] = LUVs 2.5% PIP2, 1.0 μm pores, 124 nM coatomer where indicated

T1 sequence (Q8N6H7 whole entry): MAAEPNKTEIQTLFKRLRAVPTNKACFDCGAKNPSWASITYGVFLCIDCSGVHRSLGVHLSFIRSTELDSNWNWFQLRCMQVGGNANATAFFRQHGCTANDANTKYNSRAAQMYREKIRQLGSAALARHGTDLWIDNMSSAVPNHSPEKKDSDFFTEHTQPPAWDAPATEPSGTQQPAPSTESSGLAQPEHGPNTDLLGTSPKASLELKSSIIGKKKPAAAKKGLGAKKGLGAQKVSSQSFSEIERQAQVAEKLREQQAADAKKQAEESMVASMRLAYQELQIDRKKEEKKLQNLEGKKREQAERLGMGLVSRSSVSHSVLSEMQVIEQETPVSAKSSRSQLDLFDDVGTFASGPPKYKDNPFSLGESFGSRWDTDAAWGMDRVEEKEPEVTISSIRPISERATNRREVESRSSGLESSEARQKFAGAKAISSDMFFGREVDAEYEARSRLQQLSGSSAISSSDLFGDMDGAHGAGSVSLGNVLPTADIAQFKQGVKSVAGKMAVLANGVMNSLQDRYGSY

**Q.** Which “effect of peptide on Arf GAP2 activity” value (Arf GAP2 [1]; [10]) does the source give for `CSCC[C@H](NC(=O)[C@H](CCCNC(=N)N)NC(=O)[C@@H](N)Cc1c[nH]c2ccccc12)C(=O)N[C@@H](CCCNC(=N)N)C(=O)N[C@@H](Cc1c[nH]cn1)C(=O)N[C@@H](CC(C)C)C(=O)N[C@@H](CCCCN)C(=O)N[C@@H](CO)C(=O)N[C@@H](Cc1ccccc1)C(=O)N[C@@H](Cc1ccccc1)C(=O)N[C@@H](CCC(=O)O)C(=O)N[C@@H](C)C(=O)N[C@@H](CCCCN)C(=O)N[C@@H](CCCCN)C(=O)N[C@@H](CC(C)C)C(=O)N[C@H](C(=O)O)C(C)C` (H-WRMRHLKSFFEAKKLV-OH) here?
**A.** stimulated activity

**Q.** Which “effect of peptide on Arf GAP2 activity” value (Arf GAP2 [1]; [10]) does the source give for `CC[C@H](C)[C@H](NC(=O)[C@H](CC(C)C)NC(=O)[C@H](CCCCN)NC(=O)[C@H](CCCCN)NC(=O)[C@H](C)NC(=O)[C@H](CCCCN)NC(=O)[C@H](Cc1ccccc1)NC(=O)[C@H](Cc1ccccc1)NC(=O)[C@H](CCCNC(=N)N)NC(=O)[C@H](CCCNC(=N)N)NC(=O)[C@H](CC(C)C)NC(=O)[C@@H](N)Cc1ccc(O)cc1)C(=O)N[C@@H](CCC(=O)O)C(=O)O` [p23] (H-YLRRFFKAKKLIE-OH; N-terminus and C-terminus assumed) here?
**A.** stimulated GAP activity

**Q.** Which “effect of p25 on kcat” value (Arf GAP2 [2]) does the source give for `CC(C)C[C@H](NC(=O)[C@H](Cc1c[nH]cn1)NC(=O)[C@@H](N)CCCNC(=N)N)C(=O)N[C@@H](CCCCN)C(=O)N[C@@H](CO)C(=O)N[C@@H](Cc1ccccc1)C(=O)N[C@@H](Cc1ccccc1)C(=O)N[C@@H](CCC(=O)O)C(=O)N[C@@H](C)C(=O)N[C@@H](CCCCN)C(=O)N[C@@H](CCCCN)C(=O)N[C@@H](CC(C)C)C(=O)N[C@H](C(=O)O)C(C)C` [p25] (H-RHLKSFFEAKKLV-OH; N-terminus and C-terminus assumed) here?
**A.** increased the kcat of the reaction

**Q.** And the “effect of p25 on Arf GAP1” value (Arf GAP1)?
**A.** stimulated by p25 when coatomer was present

**Q.** What about the “effect of p25 on time dependence of hydrolysis” value (Arf GAP2 [3]; 25 μM p25 with coatomer) of the same molecule?
**A.** accelerated hydrolysis

**Q.** And the “effect of p25 on kcat” value (Arf GAP2 [4])?
**A.** increased the kcat of the reaction

**Q.** What about the “effect of p25 on ASAP1 with coatomer” value (ASAP1; 25 μM p25, 124 nM coatomer) of the same molecule?
**A.** coatomer-dependent inhibition was increased by p25

**Q.** What about the “effect of p25 on ASAP1 without coatomer” value (ASAP1; 25 μM p25, no coatomer) of the same molecule?
**A.** no effect in the absence of coatomer

**Q.** What about the EC50 (Arf GAP2 [1]) of the same molecule?
**A.** 500 ± 200 nM

**Q.** What about the “effect of peptide on Arf GAP2 activity” value (Arf GAP2 [1]; [10]) of the same molecule?
**A.** stimulated GAP activity

**Q.** What about the “peptide concentration above which the effect decreased” value (Arf GAP2 [1]; concentrations greater than, 11.4 nM Arf GAP2, 124 nM coatomer) of the same molecule?
**A.** 25 to 50 µM

**Q.** What about the “effect of p25 on coatomer dependence of Arf GAP2 activity” value (Arf GAP2 [5]; 25 μM p25, 11.4 nM Arf GAP2, 0.03 and 1.0 μm LUVs) of the same molecule?
**A.** increased the extent of hydrolysis

**Q.** What about the “coatomer concentration at peak activity, with p25” value (Arf GAP2 [5]; 25 μM p25 peptide, smaller LUVs, 11.4 nM Arf GAP2, 3 min, 30 °C) of the same molecule?
**A.** 100 nM

**Q.** And the “coatomer concentration below which p25 effect was greatest” value (Arf GAP2 [5]; smaller LUVs, 25 μM p25, 11.4 nM Arf GAP2)?
**A.** less than 250 nM

**Q.** And the “effect of p25 on Arf GAP2 with coatomer” value (Arf GAP2 [6]; 25 μM p25, 11.4 nM Arf GAP2, 124 nM coatomer)?
**A.** increased the activity in the samples containing both Arf GAP2 and coatomer

**Q.** What about the “Arf GAP2 activity without coatomer” value (Arf GAP2 [6]; 25 μM p25, 11.4 nM Arf GAP2, no coatomer) of the same molecule?
**A.** No activity was detected in the absence of coatomer

**Q.** What about the “effect of p25 on Arf GAP2 without coatomer” value (Arf GAP2 [6]; 25 μM p25, 3.4 μM Arf GAP2, no coatomer) of the same molecule?
**A.** had no effect

**Q.** With “Arf GAP2: [1–521] Arf GAP2 His6 expressed in E. coli and purified from inclusion bodies” as the molecule, how does the “extent of hydrolysis at highest Arf GAP2 concentration” value ([7]; 3.4 μM Arf GAP2, no coatomer, footnote 1) read?
**A.** 25% – 40

**Q.** And the “C50 (amount of Arf GAP needed for 50% of maximum observed hydrolysis)” value [7, 11]?
**A.** > 500 nM

**Q.** What about the “Maximum GTP Hydrolysis” value [7, 11] of the same molecule?
**A.** 15 ± 1%

**Q.** And the “C50 (amount of Arf GAP needed for 50% of maximum observed hydrolysis)” value [7, 12]?
**A.** > 500 nM

**Q.** And the “Maximum GTP Hydrolysis” value [7, 12]?
**A.** 6.2 ± 1.2%

**Q.** And the “C50 (amount of Arf GAP needed for 50% of maximum observed hydrolysis)” value [7, 13]?
**A.** > 500 nM

**Q.** And the “Maximum GTP Hydrolysis” value [7, 13]?
**A.** 37 ± 5.2%

**Q.** What about the “C50 (amount of Arf GAP needed for 50% of maximum observed hydrolysis)” value [7, 14] of the same molecule?
**A.** > 500 nM

**Q.** What about the “Maximum GTP Hydrolysis” value [7, 14] of the same molecule?
**A.** 25 ± 2.0%

**Q.** And the “GAP activity compared to purified Arf GAP1” value ([7]; no coatomer)?
**A.** little activity compared to purified Arf GAP1

**Q.** What about the “effect of coatomer and curvature on Arf GAP2” value (Arf GAP2 [8]) of the same molecule?
**A.** stimulated by coatomer but was not affected by curvature

**Q.** And the “effect of vesicle size on Arf GAP2 binding to LUVs” value (Protein binding to LUVs)?
**A.** did not detect an effect of vesicle size

**Q.** And the “binding to coatomer relative to Arf GAP1” value (coatomer)?
**A.** bind coatomer more tightly than does Arf GAP1

**Q.** What about the “first order rate constant, effect of vesicle size” value (Arf GAP2 [3]; 3.4 μM Arf GAP2, 0.6 μM myrArf1•GTP, no coatomer) of the same molecule?
**A.** three-fold greater on the smaller vesicles than on the larger vesicles

**Q.** And the “rate constant relative to kcat of Arf GAP1” value (Arf GAP2 [3]; 3.4 μM Arf GAP2, no coatomer, kcat of Arf GAP1 from ref 22)?
**A.** less than 1/100

**Q.** With “phosphatidylinositol 4,5-bisphosphate [PIP2]” as the molecule, how does the “effect of phosphoinositide on Arf GAP2 activity” value (Arf GAP2 [9]) read?
**A.** affected the extent of hydrolysis but not the C50

**Q.** For phosphatidylinositol 4-phosphate [PI4P], which “reduction of C50 by PI4P” value (Arf GAP2 [9]; 124 nM coatomer present) is on record?
**A.** 2 fold

**Q.** And the “effect of phosphoinositide on Arf GAP2 activity” value (Arf GAP2 [9])?
**A.** had no effect by itself

B1: Arf GAP3: Arf GAP that functions with the coat protein coatomer (protein, UniProt Q9NP61 1-516, looked up)
ADP-ribosylation factor …: MGDPSKQDILTIFKRLRSVPTNKVCFDCGAKNPSWASITYGVFLCIDCSGSHRSLGVHLSFIRSTELDSNWSWFQLRCMQVGGNASASSFFHQHGCSTNDTNAKYNSRAAQLYREKIKSLASQATRKHGTDLWLDSCVVPPLSPPPKEEDFFASHVSPEVSDTAWASAIAEPSSLTSRPVETTLENNEGGQEQGPSVEGLNVPTKATLEVSSIIKKKPNQAKKGLGAKKGSLGAQKLANTCFNEIEKQAQAADKMKEQEDLAKVVSKEESIVSSLRLAYKDLEIQMKKDEKMNISGKKNVDSDRLGMGFGNCRSVISHSVTSDMQTIEQESPIMAKPRKKYNDDSDDSYFTSSSSYFDEPVELRSSSFSSWDDSSDSYWKKETSKDTETVLKTTGYSDRPTARRKPDYEPVENTDEAQKKFGNVKAISSDMYFGRQSQADYETRARLERLSASSSISSADLFEEPRKQPAGNYSLSSVLPNAPDMAQFKQGVRSVAGKLSVFANGVVTSIQDRYGS
**Q.** For B1, which “binding to coatomer relative to Arf GAP1” value (coatomer) is on record?
**A.** bind coatomer more tightly than does Arf GAP1

Source: publication PMC2692659 (Cellular signalling, 2009)
